We go through six molecules from ChEMBL document CHEMBL1250469, “Design, synthesis, and biological evaluation of ketoprofen analogs as potent cyclooxygenase-2 inhibitors” (Bioorg Med Chem, 2010).

Bounds are passed on as bounds.

The species named for the test is Ovis aries. Description: Selectivity index, ratio of IC50 for sheep COX1 to IC50 for COX2. Summed up:
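Ratio of IC50 for COX-1 to IC50 for COX-2. Both come from the ovine chemiluminescent COX assay, with arachidonic acid as substrate and a naphthalene hydrazide luminescence read-out. Each IC50 is the mean of two determinations.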

For the molecule `[N-]=[N+]=Nc1ccc(-c2cc(C(=O)O)c3cccc(C(=O)c4ccccc4)c3n2)cc1`, the Ratio IC50 was found to be 1150. Then `CC(=O)Nc1ccc(-c2cc(C(=O)O)c3cccc(C(=O)c4ccccc4)c3n2)cc1`, with 115; and `CS(=O)(=O)c1ccc(-c2cc(C(=O)O)c3cccc(C(=O)c4ccccc4)c3n2)cc1`, with 231. Turning to `CC(=O)Nc1ccc(-c2cc(C(=O)O)c3cc(C(=O)c4ccccc4)ccc3n2)cc1`, the Ratio IC50 was determined as 256. The figure for `[N-]=[N+]=Nc1ccc(-c2cc(C(=O)O)c3cc(C(=O)c4ccccc4)ccc3n2)cc1` is more than 1300. The figure for `CS(=O)(=O)c1ccc(-c2cc(C(=O)O)c3cc(C(=O)c4ccccc4)ccc3n2)cc1` is 317.
